Sampled rows, rich in hits. Any-hit rate of the full collection: about 3.7%.
AHR activator – AHR activators, primary screen, cell-based, luminescence, luciferase reporter, human | Aryl hydrocarbon receptor (Homo sapiens), P35869 | AHR-responsive luciferase reporter cells | activation, % at 5 µM | 320,000 compounds, 2.5% hits | AID 2796, 2010; in the data active = activation above about 47%;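 also: 0% = vehicle wells and 100% = reference agonist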
GASC-1 inh – inhibitors of GASC-1 histone demethylase, primary screen, biochemical, fluorescence, DELFIA europium. 330,000 compounds, 0.069% hits. inhibition, % at 2.35 µM. Lysine-specific demethylase 4C (Homo sapiens), Q9H3R0. GST-JMJD2C(1-420) H3K9me3 demethylation;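 active = more than half of a compound's replicate wells show inhibition beyond 50%, single wells judged on their own value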;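 also: signal counts dimethyl H3K9 product captured on neutravidin plate; 0% = median of DMSO wells and 100% = 0.3 times that DMSO median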
Target sequence (Q9H3R0 1-420 limits assumed): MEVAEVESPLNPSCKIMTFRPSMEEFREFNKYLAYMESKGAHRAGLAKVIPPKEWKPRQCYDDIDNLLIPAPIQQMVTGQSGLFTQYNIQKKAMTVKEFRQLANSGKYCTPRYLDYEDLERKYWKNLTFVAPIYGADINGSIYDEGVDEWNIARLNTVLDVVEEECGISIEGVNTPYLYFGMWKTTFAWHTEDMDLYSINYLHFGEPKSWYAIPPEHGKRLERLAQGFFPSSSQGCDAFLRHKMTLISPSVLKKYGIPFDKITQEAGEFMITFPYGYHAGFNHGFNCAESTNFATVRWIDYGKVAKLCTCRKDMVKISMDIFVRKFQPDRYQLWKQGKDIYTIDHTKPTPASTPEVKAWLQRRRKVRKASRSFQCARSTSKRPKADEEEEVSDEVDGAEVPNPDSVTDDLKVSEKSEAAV
SR-BI HDL uptake – inhibitors of SR-BI mediated HDL lipid uptake, primary screen, ldlA[mSR-BI] cells, fluorescence, single point | Scavenger receptor class B member 1 (Mus musculus), Q61009 | ldlA[mSR-BI] CHO cells, DiI-HDL uptake fluorescence, 3 h | inhibition, % at 12.5 µM | 320,000 compounds, 0.96% hits;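 active = mean replicate inhibition of at least 70% and a set share of replicates each scoring 70 or more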;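 also: 0% = median of neutral control wells and 100% = median of positive control wells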
GAA850 FXN act – FXN promoter activators, primary screen, cell-based, luciferase luminescence, HEK293 lucGAA850; HEK293 lucGAA850 FXN promoter luciferase reporter, 24 h; percent of 10 µM SAHA response; 360,000 compounds, 0.56% hits; AID 540364, 2011; activation, % at 6 µM;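 active = activation above the average of all compounds screened plus 3 SD, cutoff fixed separately per campaign, cut at about 7.5% in these data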;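 also: 0% = DMSO wells and 100% = 10 µM SAHA wells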
SR-BI DiI-HDL act – activators of SR-BI mediated DiI-HDL uptake, primary screen, ldlA[mSR-BI] CHO cells, DiI fluorescence. 3 h; 100 = double the neutral-control signal. activation, % at 12.5 µM. 320,000 compounds, 0.096% hits. AID 504775, 2011;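 active = mean replicate activation of at least 60% and every replicate at or above 60%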;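 also: 0% = median plate neutral-control signal and 100% = twice that signal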
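Material: SR-BI-overexpressing, LDLR-lacking CHO cells | Dosing: Single compound concentration, delivered by pin transfer | Probe or stimulus: Labelled HDL, 10 µg/mL | Signal: Bottom-read cell fluorescence after medium removal, ex 550/em 595 nm | Schedule: 3 h, 37 °C | Evaluation: HDL uptake via cellular fluorescence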
Active calls of the source: *; ? = inconclusive; nt = not tested or not shown.

SMILES	AHR activator	GASC-1 inh	SR-BI HDL uptake	GAA850 FXN act	SR-BI DiI-HDL act
CCC(C(=O)Nc1ccc2[nH]ncc2c1)c1ccccc1 (configuration not stated)	4.2	33.7	33.2	-1.7	-33.2
CCn1c(=O)c(C(=O)NCCc2ccc(Cl)cc2)c(O)c2ccccc21	1.8	60.2*	9.3	2.4	-9.3
CCc1cccc(C)c1NC(=O)CCCSc1nc2ccccc2s1	17.6	4.5	-12.2	-0.8	12.2
NNc1ncnc2c1cnn2-c1ccccc1	60.8*	-2.1	1.2	2.2	-1.2
COCCCn1c(SCC(=O)Nc2ccc(NC(=O)c3ccco3)c(OC)c2)nc2ccccc2c1=O	1.0	8.6	73.6*	1.7	-73.6
O=C(O)C(c1ccccc1)c1ccccc1	0.8	34.0	-18.1	-1.6	18.1
CC(=O)CC1(OC(C)=O)C(=O)N(C)c2ccccc21 (configuration not stated)	2.7	-10.0	4.3	-0.9	-4.3
Cc1nn2c(-c3cccc(NC(=O)CSc4nc5ccccc5o4)c3)nnc2c2ccccc12	26.1	-5.2	76.5*	2.1	-76.5
COCCSc1ccccc1C(=O)Nc1ccc([N+](=O)[O-])cc1OC	2.6	2.2	80.9*	-0.4	-80.9
N#Cc1c(SCC(=O)Nc2nncs2)sc2c(O)cc(=O)[nH]c12	49.7*	-3.2	1.1	2.9	-1.1
Nc1c(Cl)cc(C2=NCCn3nc4cc(C(F)(F)F)ccc4c32)cc1Cl	53.9*	-8.0	42.4	1.4	-42.4
Cc1cc(C)n(-c2cc(N3CCOCC3)nc(-c3ccccc3)n2)n1	3.5	2.9	84.7*	1.1	-84.7
Cc1ccc(C(=O)N(C)CC(=O)Nc2ccc(F)c(F)c2F)o1	-1.3	nt	7.9	-1.1	-7.9
COc1cc(NC(=O)c2cc3ccccc3cc2OC)ccc1NC(=O)c1cccs1	-7.6	154.4	70.8*	-5.9	nt
CCN(CC)CCCNC(=O)c1cc2c(-c3cccc(OC)c3)nn(C)c2s1	13.4	7.0	18.9	1.4	-18.9
COCCCn1c(=S)[nH]c2c(sc3ccccc32)c1=O	0.9	1.4	-21.6	-0.2	21.6
Cc1nnc(NC(=O)CCS(=O)(=O)c2ccccc2)s1	16.3	5.8	-8.4	-3.8	8.4
CC(=O)Nc1nn(C)c2nc3cc(C)ccc3cc12	71.2*	-6.8	7.9	-0.3	-7.9
Cc1nnc(SCC(=O)NNC(=O)COc2ccc(Br)cc2)n1C	1.8	-3.4	-10.6	0.3	10.6
Fc1cccc(NC(=S)N2CCc3ccccc32)c1	nt	-1.9	-0.5	4.4	0.5
CC(C)(C)Nc1nc(NC(C)(C)C)nc(-n2ccnc2)n1	10.4	-3.0	10.8	1.7	-10.8
CCOC(=O)N1CCN(C(=O)c2oc3ccc(S(=O)(=O)N(CC)CC)cc3c2C)CC1	0.1	-3.6	16.1	-1.0	-16.1
CCc1c(C(=O)Nc2nnc(C3CC3)s2)csc1C	67.3*	5.4	-6.0	4.5	6.0
CC(=O)NN1C(=O)c2ccccc2NC1c1ccoc1 (configuration not stated)	3.2	4.6	-21.8	-2.4	21.8
CC(=O)Oc1ccc(N(C(C)=O)S(=O)(=O)c2ccc3ccccc3c2)cc1	4.3	1.1	-0.2	1.1	0.2
SMILES	AHR activator	GASC-1 inh	SR-BI HDL uptake	GAA850 FXN act	SR-BI DiI-HDL act
COc1cccc(NC(=S)NC2CC3CCCC(C2)N3CC(C)C)c1 (configuration not stated)	0.4	-5.9	2.6	1.4	-2.6
COc1c(OC(C)=O)c(=O)n2c3ccccc3c3ccnc1c32	3.0	?	-40.3	1.6	40.3
Cc1cccc(NC(=O)c2ccc(NC(=O)c3ccccc3Br)cc2)c1	-0.2	5.3	71.9*	2.9	-71.9
Cc1ccc(C(=O)Nc2cccc(C(F)(F)F)c2)cc1Nc1ccccn1	50.4*	-0.8	40.7	2.9	-40.7
Cc1ccc(C(=O)NCCNC(=O)COc2ccccc2Cl)cn1	-3.9	1.8	nt	1.1	nt
Cc1ccc(-c2[nH]ncc2C(=O)c2ccc(Br)cc2)c(O)c1	4.2	-2.9	42.1	1.3	-42.1
O=C(Nc1ccc(N2CCCC2)cc1)c1ccc(Br)cc1	-3.1	3.1	75.8*	-1.3	-75.8
Cc1ccn2c(NC3CCCC3)c(-c3ccccn3)nc2c1	77.1*	-6.8	22.5	4.6	-22.5
CCOC(=O)c1c(C)[nH]c(O)c1C=Nc1ccc(C(F)(F)F)cc1	62.5*	-0.2	3.1	0.8	-3.1
CCCOc1ccccc1NC(=O)c1ccc([N+](=O)[O-])cc1	64.3*	-9.7	50.4	1.5	-50.4
COc1cc2c(cc1OC)CN(c1ccc([N+](=O)[O-])cc1Cl)CC2	0.3	10.3	80.1*	4.8	-80.1
CC(=O)NNC(=O)c1[nH]c2ccc(Cl)cc2c1-c1ccccc1	8.6	-9.0	-0.4	0.6	0.4
O=C(O)C(O)C(O)c1nc2ccccc2[nH]1 (configuration not stated)	1.0	7.5	-24.1	-0.3	24.1
Cc1ccc(-c2onc3ccc(C(=O)/C=C/N(C)C)cc23)cc1	2.9	-3.8	29.5	0.3	-29.5
O=Cc1ccc(N2CCCC2)c([N+](=O)[O-])c1	0.6	-34.8	14.9	0.5	-14.9
CCCNC(=O)c1ccc2c(=O)c(O)c(-c3ccc(F)cc3)[nH]c2c1	69.7*	2.4	38.5	-3.0	-38.5
O=C(N/N=C1\CCSc2ccc(F)cc21)c1cccnc1	8.7	-6.3	1.3	1.2	-1.3
O=C(Nc1ccc(-c2csc(Nc3cccc(C(F)(F)F)c3)n2)cc1)c1ccccc1	78.1*	nt	97.2*	-0.5	-97.2
O=C(Nc1ccc2c(c1)OCCO2)c1cc2sccc2n1Cc1ccc(F)cc1	64.3*	-8.9	66.4	-1.6	-66.4
C[C@H](CO)N1C[C@H](C)[C@H](CN(C)C(=O)Nc2ccc(N3CCN(C)CC3)cc2)OCc2cnnn2CCCC1=O	nt	nt	nt	0.7	nt
O=C(CN1c2ccccc2Sc2ccccc21)NNC(=S)Nc1ccc(Cl)cc1	1.2	-24.6	63.0	0.8	-63.0
CCOc1ccccc1-c1nc(-c2ccncc2)no1	48.1*	-1.9	47.7	0.3	-47.7
CCOC(CC(=O)NNC(=O)c1c(-c2c(Cl)cccc2Cl)noc1C)OCC	-2.5	4.6	nt	-2.9	nt
COc1ccc(C(=O)c2c(-c3ccc(OC)cc3)oc3ccc(-c4cc(OC)c(OC)c(OC)c4)cc23)cc1	7.8	6.8	73.3*	-2.6	-73.3

Compound activity (PubChem BioAssay)
